Rows were chosen to be rich in hits. Some 4.6% of all compounds tested hit in one or more screens of this group.
OX1R antag-1 – OX1R (HCRTR1) antagonists, primary screen, fluorescence, CHO/OX1R cells, Fluo-8 calcium, orexin A; Orexin/Hypocretin receptor type 1 (Homo sapiens), O43613; Fluo-8 calcium fluorescence; inhibition, % at 5 µM; hit rate 0.43% among 330,000;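 active means inhibition above its plate's threshold, mean inhibition of all tested compounds on the plate plus 3 SD, cut at about 37% in these data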;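 further: 0% = orexin A challenge wells and 100% = SB-334867-A antagonist wells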
Target sequence (O43613 whole entry, looked up): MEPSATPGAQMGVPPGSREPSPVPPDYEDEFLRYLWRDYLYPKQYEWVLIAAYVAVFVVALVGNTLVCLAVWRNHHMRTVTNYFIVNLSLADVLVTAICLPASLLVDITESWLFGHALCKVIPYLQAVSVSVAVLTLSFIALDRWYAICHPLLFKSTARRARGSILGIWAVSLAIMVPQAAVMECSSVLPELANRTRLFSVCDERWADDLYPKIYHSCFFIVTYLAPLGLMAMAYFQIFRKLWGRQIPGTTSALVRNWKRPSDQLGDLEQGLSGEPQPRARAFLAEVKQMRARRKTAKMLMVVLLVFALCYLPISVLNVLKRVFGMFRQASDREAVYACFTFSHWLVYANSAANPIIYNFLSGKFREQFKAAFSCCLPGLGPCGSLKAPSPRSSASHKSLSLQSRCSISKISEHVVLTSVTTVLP
TAAR1 agonist – human TAAR1 agonists, primary screen, Fluo-8 calcium fluorescence, CHO RD-HGA16 cells; vehicle wells 0%, saturating PEA agonist 100%; Trace amine-associated receptor 1 (Homo sapiens), Q96RJ0; AID 624467, 2012; activation, % at 3 µM; hit rate 0.99% among 360,000;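 active means activation above the mean activation of all test compounds in the run plus 3 SD, cut at about 38% in these data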
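System: CHO-derived RD-HGA16 cells with stable Gα16 and human TAAR1. Times: 17-24 h plating, Fluo-8 75 min 37 °C, 30 min RT. Measured by: calcium-sensitive Fluo-8 signal, excitation 470-495, emission 515-575 nm. Read-out basis: % activation relative to PEA EC100 response. Control set: DMSO and PEA EC100. Repeats: no replicates (n 1).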
GPR7 antag – GPR7 receptor antagonists, primary screen, cell-based, fluorescence, single concentration; hit rate 1.1% among 290,000; GPR7-expressing cells, fluorescence antagonist assay; Neuropeptides B/W receptor type 1 (Homo sapiens), P48145; inhibition, % at 4.4 µM; in the data active means inhibition above about 16%, passing the limit was not always enough;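 further: cells stimulated with the agonist NPW; 0% = agonist with vehicle and 100% = vehicle without agonist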
CHO parental Ca – ATP-evoked calcium signal inhibitors, parental CHO, primary screen, counter-screen for OX1R antagonist project, cell-based, fluorescence, Fluo-8 calcium dye; parental CHO-K1, ATP-induced calcium, Fluo-8 fluorescence; hit rate 0.63% among 330,000; inhibition, % at 5.6 µM; AID 463079, 2010;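 active means inhibition above that plate's mean sample inhibition plus 3 SD, cut at about 26% in these data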;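 further: 0% = ATP-challenged DMSO wells and 100% = DMSO wells without ATP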
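Test system: untransfected parental CHO cell line. Compound: one dose, 5.6 µM nominal. Detection: intracellular calcium via Fluo-8 no-wash fluorescent dye. Measure: % inhibition. Benchmarks: ATP-challenged DMSO wells low, unchallenged DMSO wells high.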
OX1R antag-2 – antagonists of human orexin 1 receptor (OX1R). OX1R-expressing cells, FRET antagonist read-out. inhibition, % at 6.6 µM. hit rate 1.8% among 330,000; in the data active means inhibition mostly above about 38%, no sharp cut-off; inactive means mostly below about 40%;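 further: 0% = agonist challenge alone and 100% = reference antagonist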
TAAR1 antag – human TAAR1 antagonists, primary screen, Fluo-8 calcium fluorescence, CHO RD-HGA16 cells. Trace amine-associated receptor 1 (Homo sapiens), Q96RJ0. antagonist. inhibition, % at 3 µM. hit rate 1.5% among 360,000. AID 624466, 2012;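 active means inhibition above a per-plate cutoff, the mean inhibition of test compounds on that plate plus 3 SD, cut at about 49% in these data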;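 further: 0% = DMSO plus EC80 beta-PEA response and 100% = DMSO alone without agonist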
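Assay system: RD-HGA16 CHO cells with stable hTAAR1 and Gα16 / Reagent: EC80 β-phenethylamine stimulus / Doses: 3 µM, single point / Timing: dye loading 75 min at 37 °C, then 30 min room temperature / Measured by: Fluo-8 intracellular calcium dye fluorescence, real-time kinetic reads / Controls: vehicle wells and EC80 agonist wells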
TAAR1 ag conf – human TAAR1 agonists, retest of hits, confirmation, Fluo-8 calcium fluorescence, CHO RD-HGA16 cells. shares compounds with TAAR1 agonist. scaled: DMSO 0%, maximal phenethylamine 100%. activation, % at 3 µM. hit rate 82% among 2,400. AID 651783, 2012;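 active means activation above a cutoff set at the run's mean compound activation plus 3 SD, cut at about 39% in these data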
Ga16 nonsel ag – nonselective calcium mobilization agonists, CHO-Ga16 cells, counter-screen for hTAAR1 agonist project, cell-based, fluorescence, CHO-Ga16 parental line; shares compounds with TAAR1 agonist; Fluo-8 calcium fluorescence; normalized to maximal ATP response, DMSO zero; activation, % at 3 µM; hit rate 50% among 2,400; AID 651787, 2012;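 active means activation above the run cutoff, the mean activation over all tested wells plus 3 SD, cut at about 12% in these data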;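 further: 0% = DMSO wells and 100% = maximal ATP response on the peak over basal ratio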
TAAR1 desensitize – TAAR1 desensitization by agonist hits, confirmation, counter-screen for TAAR1 agonist project, cell-based, fluorescence, tachyphylaxis; CHO RD-HGA16 hTAAR1, Fluo-8 calcium, beta-PEA response inhibition; inhibition, % at 3 µM; AID 651951, 2012; shares compounds with TAAR1 agonist; hit rate 46% among 2,400;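 active means inhibition above the run cutoff, the mean inhibition of all test compounds plus 3 SD, cut at about 49% in these data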;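 further: beta-PEA stimulus applied at its EC80; loss of beta-PEA calcium signal after compound pretreatment read as receptor desensitization; 0% = DMSO with beta-PEA at EC80 and 100% = DMSO alone without agonist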
Ga16 antag count – inhibition of ATP-evoked calcium response in CHO-Ga16 cells, counter-screen for TAAR1 agonist project, cell-based, fluorescence. shares compounds with TAAR1 agonist. CHO-Ga16 ATP-induced calcium, Fluo-8 fluorescence. inhibition, % at 3 µM. hit rate 39% among 2,400;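 active means inhibition above the plate's mean compound inhibition plus 3 SD, computed per plate, cut at about 22% in these data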;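 further: 0% = EC80 ATP with DMSO and 100% = DMSO wells without ATP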
* marks the source's active call; other numbers are inactive results; · = no result given.

SMILES	OX1R antag-1	TAAR1 agonist	GPR7 antag	CHO parental Ca	OX1R antag-2	TAAR1 antag	TAAR1 ag conf	Ga16 nonsel ag	TAAR1 desensitize	Ga16 antag count
Cc1ccc(C)c(OCC(=O)Nc2ccccc2C(=O)NC2CC2)c1	·	2	3	·	·	-4	·	·	·	·
CCCCc1c(-c2ccccc2OC)ncn1CCc1ccccc1Cl	·	64*	·	·	·	89*	74*	11	75*	36*
Cc1ccccc1CCN(C(=O)c1csnn1)C(C(=O)NC1CCCC1)c1ccco1 (stereo not given)	-18	46*	6	-17	40	2	70*	2	31	14
O=S(=O)(NCc1cc(-c2ccc(Cl)cc2)no1)c1ccccc1	4	1	-4	2	18	5	·	·	·	·
O=C(NNC(=S)NC(=O)c1ccccc1Cl)c1cccc([N+](=O)[O-])c1	11	92*	-7	0	6	34	57*	43*	22	22*
COc1ccc(CC(N)c2csc(Nc3cc(NCCCO)ncn3)n2)cc1 (stereo not given)	·	1	·	·	·	4	·	·	·	·
CC(C)=N/N=C(\N)SCc1ccccc1	-18	·	-5	-27	9	·	·	2	·	2
COc1cccc(C(c2sc3nc(C)nn3c2O)N2CCc3ccccc3C2)c1 (stereo not given)	-22	54*	-6	-13	16	-12	56*	2	22	8
Cc1ccc(C(=O)NCCOc2cccc3cccnc23)cc1Cl	-27	24	-15	-20	31	-23	·	·	·	·
Cc1cc(-c2csc(N)n2)c(C)n1CCc1ccccc1	-4	78*	-9	-5	12	37	102*	11	89*	-3
O=C(CSc1ncn[nH]1)Nc1cccc(S(=O)(=O)N2CCCCCC2)c1	-3	4	4	-16	19	-3	·	·	·	·
O=C(Nc1ccc(N2CCCC2)cc1)c1cccc(Cl)c1	-24	-3	-1	-3	7	5	·	·	·	·
Cc1ccc(S(=O)(=O)Nc2ccc(N(C)S(=O)(=O)c3ccc(C)cc3)cc2)cc1	-7	52*	-7	-5	8	25	45*	19*	33	21
CC(C)c1nc(CN(C)C(=O)N[C@H](C(=O)N[C@@H](Cc2ccccc2)C[C@H](O)[C@H](Cc2ccccc2)NC(=O)OCc2cncs2)C(C)C)cs1	-18	·	-6	-31	18	·	·	·	·	·
CC(=O)Nc1ccc(S(=O)(=O)N2CCSc3ccccc32)cc1	9	3	·	2	14	-2	·	·	·	·
CC(NC(=O)Nc1cccc([N+](=O)[O-])c1)(C(F)(F)F)C(F)(F)F	2	6	-1	-15	43	0	·	·	·	·
CC(N1CCOC1=O)S(=O)(=O)c1ccccc1 (stereo not given)	4	1	-9	-7	20	14	·	·	·	·
Cc1cccc(C(CC(=O)NCCc2ccccc2)c2ccccc2)c1O (stereo not given)	14	66*	4	-19	19	30	92*	3	61*	4
CCCCCOC(=O)c1c(N)n(CCOC)c2nc3ccccc3nc12	-32	11	-6	-8	33	-16	·	·	·	·
NCCOc1ccc(C23CC4CC(CC(C4)C2)C3)cc1	2	81*	5	7	-2	16	94*	60*	81*	76*
Cc1c(NC(=O)CN2C(=O)c3ccccc3C2=O)c(=O)n(-c2ccccc2)n1C	-18	-2	-4	-16	12	-1	·	·	·	·
COc1ccc(NC(=O)COc2ccc(Br)cc2)c(OC)c1	-16	68*	-4	1	9	67*	43*	13*	29	-3
CC(C)c1ccc(OCC(=O)NNC(=S)NC(=O)c2ccco2)c(Br)c1	10	44*	-12	-2	-4	7	81*	59*	70*	51*
CCOCCCNc1ccc(N2C(=O)C3CCCCC3C2=O)cc1[N+](=O)[O-] (stereo not given)	-22	44*	-2	-2	24	-5	5	4	5	11
CCC(C)(C)n1nnnc1C(c1ccc(O)cc1)N1CCc2ccccc2C1 (stereo not given)	-21	98*	3	5	7	84*	93*	4	86*	15
SMILES	OX1R antag-1	TAAR1 agonist	GPR7 antag	CHO parental Ca	OX1R antag-2	TAAR1 antag	TAAR1 ag conf	Ga16 nonsel ag	TAAR1 desensitize	Ga16 antag count
COc1ccccc1N1CCN(C(=O)c2cccc3c(=O)c(C)c(-c4ccccc4)oc23)CC1	0	70*	-6	-8	18	60*	69*	37*	48	33*
CC(CCc1ccccc1)NC(=O)C(=O)NCCc1ccccc1 (stereo not given)	-14	49*	3	-13	23	8	88*	21*	36	17
Cc1cc(C)c(CN2CCN(CCCn3ccc(NC(=O)OCc4ccccc4)nc3=O)CC2)c(C)c1	·	16	·	·	·	-8	·	·	·	·
CN(C)C(CNC(=O)c1ccc(S(=O)(=O)N(C)C)cc1)Cc1ccccc1 (stereo not given)	-20	1	0	-18	7	-1	·	·	·	·
CN(CC(=O)Nc1cccc(F)c1)CC(=O)N(C)CC(=O)Nc1ccccc1Br	-37	1	·	-26	6	-7	·	·	·	·
O=C(/C=C/c1ccco1)N1CCCC(c2ccccc2)C1 (stereo not given)	-22	49*	-3	-10	8	18	33	-1	31	7

Screening data from PubChem BioAssay.
